Assay results as given in ChEMBL document CHEMBL1131446, “New 1,4-dihydropyridines conjugated to furoxanyl moieties, endowed with both nitric oxide-like and calcium channel antagonist vasodilator activities” (J Med Chem, 1998).
pEC50, pIC50, pKi: −log10 of the molar value.

Assays:
Rattus norvegicus [1] = organism: Rattus norvegicus; assay: Vasodilator activity was measured on rat aorta.
[2] = target: T1, Voltage-dependent L-type calcium channel subunit alpha-1D (Rattus norvegicus, UniProt P27732); assay: Inhibitory concentration for L-type [Ca2+] channels was measured through displacement of [3H]nitrendipine on rat cortex homogenates.; type: tissue-based
[3] = target: T1, Voltage-dependent L-type calcium channel subunit alpha-1D; assay: Binding affinity for L-type [Ca2+] channels was measured through displacement of [3H]nitrendipine on rat cortex homogenates.; type: tissue-based
Rattus norvegicus [4] = organism: Rattus norvegicus; assay: […]; type: functional
Summary of the method: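 Nitrite formation measured as an index of NO release. Compound incubated in pH 7.4 buffer with a 50-fold molar excess of L-cysteine at 37 °C. After 1 h, nitrite was detected by the Griess reaction. Values are expressed as % NO₂⁻ (mol/mol).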

Rattus norvegicus [5] = organism: Rattus norvegicus; assay: Vasodilator activity was measured on rat aorta in the presence of methylene blue (MB).

T1 sequence (P27732 whole entry): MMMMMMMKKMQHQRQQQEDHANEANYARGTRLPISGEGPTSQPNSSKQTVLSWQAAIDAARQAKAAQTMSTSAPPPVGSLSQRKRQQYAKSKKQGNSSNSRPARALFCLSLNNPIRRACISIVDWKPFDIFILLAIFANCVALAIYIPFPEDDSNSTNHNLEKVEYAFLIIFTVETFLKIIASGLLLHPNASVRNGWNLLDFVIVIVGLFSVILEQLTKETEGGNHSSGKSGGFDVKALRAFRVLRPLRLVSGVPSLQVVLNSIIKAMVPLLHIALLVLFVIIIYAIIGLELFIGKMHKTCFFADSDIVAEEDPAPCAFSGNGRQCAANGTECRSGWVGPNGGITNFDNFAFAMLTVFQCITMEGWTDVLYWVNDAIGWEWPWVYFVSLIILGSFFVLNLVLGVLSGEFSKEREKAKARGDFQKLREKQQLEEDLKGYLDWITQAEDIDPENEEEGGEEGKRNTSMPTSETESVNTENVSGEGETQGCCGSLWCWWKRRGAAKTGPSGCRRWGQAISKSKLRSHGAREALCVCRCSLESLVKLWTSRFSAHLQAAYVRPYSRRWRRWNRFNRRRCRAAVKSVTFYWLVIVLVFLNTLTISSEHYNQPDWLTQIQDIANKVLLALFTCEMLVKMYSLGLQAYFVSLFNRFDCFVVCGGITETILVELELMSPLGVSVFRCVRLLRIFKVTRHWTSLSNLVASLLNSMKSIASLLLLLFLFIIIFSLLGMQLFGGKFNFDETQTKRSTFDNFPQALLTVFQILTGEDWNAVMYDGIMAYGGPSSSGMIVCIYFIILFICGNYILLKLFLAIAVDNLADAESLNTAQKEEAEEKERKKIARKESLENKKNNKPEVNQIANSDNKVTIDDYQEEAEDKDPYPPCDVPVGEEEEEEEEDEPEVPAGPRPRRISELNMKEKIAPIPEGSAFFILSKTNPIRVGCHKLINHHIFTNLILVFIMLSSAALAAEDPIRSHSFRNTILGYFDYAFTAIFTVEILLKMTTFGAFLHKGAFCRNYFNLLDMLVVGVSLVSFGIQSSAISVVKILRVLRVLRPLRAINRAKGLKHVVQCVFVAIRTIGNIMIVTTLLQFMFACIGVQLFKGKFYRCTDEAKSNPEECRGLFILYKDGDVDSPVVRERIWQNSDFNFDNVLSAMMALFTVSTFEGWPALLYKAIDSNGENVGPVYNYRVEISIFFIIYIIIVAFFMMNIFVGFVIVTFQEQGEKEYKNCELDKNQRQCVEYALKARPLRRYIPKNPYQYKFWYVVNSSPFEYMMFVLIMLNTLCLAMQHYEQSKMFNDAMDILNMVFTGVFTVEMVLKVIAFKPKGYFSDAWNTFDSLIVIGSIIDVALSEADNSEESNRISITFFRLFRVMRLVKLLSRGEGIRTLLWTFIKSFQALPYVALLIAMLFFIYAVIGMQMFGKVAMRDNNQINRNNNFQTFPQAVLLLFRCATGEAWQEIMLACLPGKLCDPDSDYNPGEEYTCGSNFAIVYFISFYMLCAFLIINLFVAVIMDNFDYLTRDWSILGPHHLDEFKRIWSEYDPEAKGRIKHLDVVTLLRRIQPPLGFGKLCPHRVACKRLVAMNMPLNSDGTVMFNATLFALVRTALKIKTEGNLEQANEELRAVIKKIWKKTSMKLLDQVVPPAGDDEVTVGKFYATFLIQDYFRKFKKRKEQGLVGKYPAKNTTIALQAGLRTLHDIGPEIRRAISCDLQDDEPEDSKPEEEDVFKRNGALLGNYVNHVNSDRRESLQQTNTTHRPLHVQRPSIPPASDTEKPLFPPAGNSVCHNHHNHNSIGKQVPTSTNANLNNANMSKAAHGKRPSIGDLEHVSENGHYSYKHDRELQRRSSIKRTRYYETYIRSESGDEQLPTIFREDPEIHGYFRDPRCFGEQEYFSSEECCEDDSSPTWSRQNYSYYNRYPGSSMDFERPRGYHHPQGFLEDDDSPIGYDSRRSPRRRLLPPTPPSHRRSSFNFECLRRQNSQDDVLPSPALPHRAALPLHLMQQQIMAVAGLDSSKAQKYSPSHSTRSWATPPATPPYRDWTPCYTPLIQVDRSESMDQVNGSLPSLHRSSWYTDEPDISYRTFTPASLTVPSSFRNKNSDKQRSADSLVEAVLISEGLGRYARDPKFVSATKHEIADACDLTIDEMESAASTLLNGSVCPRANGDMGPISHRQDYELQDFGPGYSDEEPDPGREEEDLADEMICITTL

| SMILES | pEC50 (Rattus norvegicus [1]) | pIC50 [2] | pKi [3] | EC50 iGC (Rattus norvegicus [5]) | Nitric oxide (Rattus norvegicus [4]) |
| --- | --- | --- | --- | --- | --- |
| COC(=O)C1=C(C)N=C(C)/C(=C(/O)OC)C1c1cccc(OCc2c(C)no[n+]2[O-])c1 (centres undefined) | 6.40 | 6.21 | 6.55 | 400 nM | <0.5% |
| COC(=O)C1=C(C)N=C(C)/C(=C(/O)OC)C1c1ccccc1OCc1nonc1C(N)=O (centres undefined) | 6.01 | 6.06 | 6.40 | 910 nM |  |
| COC(=O)C1=C(C)N=C(C)/C(=C(/O)OC)C1c1ccccc1OCc1no[n+]([O-])c1C(N)=O (centres undefined) | 6.26 | 5.82 | 6.17 | 940 nM | 13% |
| COC(=O)C1=C(C)N=C(C)/C(=C(/O)OC)C1c1cccc(OCc2nonc2C#N)c1 (centres undefined) | 6.51 | 6.23 | 6.57 | 300 nM |  |
| COC(=O)C1=C(C)N=C(C)/C(=C(/O)OC)C1c1cccc(OCCO[N+](=O)[O-])c1 (centres undefined) | 6.12 | 6.01 | 6.36 | 750 nM | <0.5% |
| COC(=O)C1=C(C)N=C(C)/C(=C(/O)OC)C1c1cccc(OCc2nonc2C)c1 (centres undefined) | 6.19 | 6.14 | 6.49 | 620 nM |  |
| COC(=O)C1=C(C)N=C(C)/C(=C(/O)OC)C1c1cccc(OCc2nonc2C(N)=O)c1 (centres undefined) | 5.46 | 5.29 | 5.64 | 3300 nM |  |
| COC(=O)C1=C(C)N=C(C)/C(=C(/O)OC)C1c1ccccc1OCc1c(C(N)=O)no[n+]1[O-] (centres undefined) | 6.25 | 6.11 | 6.46 | 640 nM | 12.3% |
| COC(=O)C1=C(C)N=C(C)/C(=C(/O)OC)C1c1cccc(OCc2no[n+]([O-])c2C(N)=O)c1 (centres undefined) | 6.15 | 5.70 | 6.04 | 1500 nM | 6% |
| COC(=O)C1=C(C)N=C(C)/C(=C(/O)OC)C1c1cccc(OCc2c(C(N)=O)no[n+]2[O-])c1 (centres undefined) | 5.92 | 5.44 | 5.80 | 3700 nM | 7.6% |
| COC(=O)C1=C(C)N=C(C)/C(=C(/O)OC)C1c1ccccc1OCc1c(C)no[n+]1[O-] (centres undefined) | 7.11 | 7.14 | 7.49 | 76 nM | 1.8% |
| COC(=O)C1=C(C)N=C(C)/C(=C(/O)OC)C1c1cccc(OCc2no[n+]([O-])c2C)c1 (centres undefined) | 6.30 | 6.09 | 6.43 | 540 nM | <0.5% |
| COC(=O)C1=C(C)NC(C)=C(C(=O)OC)C1c1ccccc1[N+](=O)[O-] [NIFEDIPINE] | 8.49 |  |  | 3.4 nM |  |

Continued by rising pEC50 (Rattus norvegicus [1]), values first:

| pEC50 (Rattus norvegicus [1]) | pIC50 [2] | pKi [3] | EC50 iGC (Rattus norvegicus [5]) | SMILES | Nitric oxide (Rattus norvegicus [4]) |
| --- | --- | --- | --- | --- | --- |
| 7.25 | 7.07 | 7.42 | 54 nM | COC(=O)C1=C(C)N=C(C)/C(=C(/O)OC)C1c1ccccc1OCCO[N+](=O)[O-] (centres undefined) | <0.5% |
| 7.37 | 7.40 | 7.74 | 46 nM | COC(=O)C1=C(C)N=C(C)/C(=C(/O)OC)C1c1ccccc1OCc1no[n+]([O-])c1C (centres undefined) | 0.9% |
| 7.39 | 7.23 | 7.57 | 46 nM | COC(=O)C1=C(C)N=C(C)/C(=C(/O)OC)C1c1ccccc1OCc1nonc1C (centres undefined) |  |
| 7.96 | 6.30 | 6.66 |  | COC(=O)C1=C(C)N=C(C)/C(=C(/O)OC)C1c1cccc(OCc2c(C#N)no[n+]2[O-])c1 (centres undefined) | 31.5% |
| 8.03 | 7.17 | 7.52 | 50 nM | COC(=O)C1=C(C)N=C(C)/C(=C(/O)OC)C1c1ccccc1OCc1c(C#N)no[n+]1[O-] (centres undefined) | 24% |
| 8.18 | 8.00 | 8.33 | 6.6 nM | COC(=O)C1=C(C)N=C(C)/C(=C(/O)OC)C1c1ccccc1OCc1nonc1C#N (centres undefined) |  |
| 8.36 | 7.57 | 7.68 | 22 nM | COC(=O)C1=C(C)N=C(C)/C(=C(/O)OC)C1c1ccccc1OCc1no[n+]([O-])c1C#N (centres undefined) | 40.8% |
| 8.48 | 6.30 | 6.64 |  | COC(=O)C1=C(C)N=C(C)/C(=C(/O)OC)C1c1cccc(OCc2no[n+]([O-])c2C#N)c1 (centres undefined) | 43.8% |
